Assay results of several laboratories.
Each line is one published result; the experiments were not run side by side.
Target: Mitogen-activated protein kinase kinase kinase 15 (MAP3K15, Homo sapiens, UniProt Q6ZN16)
Sequence (Q6ZN16 1-1313, as in one of the studies): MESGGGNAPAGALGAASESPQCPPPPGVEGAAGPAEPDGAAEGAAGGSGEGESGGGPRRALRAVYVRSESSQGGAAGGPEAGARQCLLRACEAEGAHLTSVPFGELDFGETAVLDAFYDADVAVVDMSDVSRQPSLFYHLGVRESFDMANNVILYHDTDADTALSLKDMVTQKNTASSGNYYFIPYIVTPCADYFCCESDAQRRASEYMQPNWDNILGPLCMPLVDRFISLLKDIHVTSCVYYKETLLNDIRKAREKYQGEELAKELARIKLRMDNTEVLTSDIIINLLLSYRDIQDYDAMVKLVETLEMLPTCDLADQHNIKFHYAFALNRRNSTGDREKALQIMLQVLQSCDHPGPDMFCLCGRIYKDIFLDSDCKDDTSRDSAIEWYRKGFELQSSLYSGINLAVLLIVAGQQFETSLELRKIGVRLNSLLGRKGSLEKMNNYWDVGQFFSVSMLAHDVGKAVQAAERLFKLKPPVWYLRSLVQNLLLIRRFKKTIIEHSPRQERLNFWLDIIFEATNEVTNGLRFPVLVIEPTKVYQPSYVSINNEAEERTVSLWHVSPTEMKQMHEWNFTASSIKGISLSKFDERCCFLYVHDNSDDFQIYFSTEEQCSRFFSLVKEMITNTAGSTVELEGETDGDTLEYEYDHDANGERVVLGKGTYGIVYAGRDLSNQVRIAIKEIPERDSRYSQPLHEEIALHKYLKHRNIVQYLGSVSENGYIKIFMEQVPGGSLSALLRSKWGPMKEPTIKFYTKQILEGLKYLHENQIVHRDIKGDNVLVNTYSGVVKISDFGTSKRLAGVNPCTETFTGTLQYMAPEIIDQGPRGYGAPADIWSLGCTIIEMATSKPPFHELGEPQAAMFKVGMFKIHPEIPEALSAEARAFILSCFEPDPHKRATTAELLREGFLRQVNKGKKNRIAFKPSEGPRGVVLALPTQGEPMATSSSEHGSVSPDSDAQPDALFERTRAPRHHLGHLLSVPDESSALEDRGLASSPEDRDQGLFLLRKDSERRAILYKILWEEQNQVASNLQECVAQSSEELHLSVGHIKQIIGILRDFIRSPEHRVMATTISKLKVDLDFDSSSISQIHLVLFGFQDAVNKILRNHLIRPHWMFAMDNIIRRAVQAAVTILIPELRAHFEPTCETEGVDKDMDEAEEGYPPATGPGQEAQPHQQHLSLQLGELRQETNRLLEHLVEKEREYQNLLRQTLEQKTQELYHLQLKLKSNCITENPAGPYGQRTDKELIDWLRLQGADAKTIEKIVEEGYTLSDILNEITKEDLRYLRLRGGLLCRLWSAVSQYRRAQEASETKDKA

SMILES | effect on | method | tested at | remaining binding [%]
O=c1nc(-c2ccccn2)sc2ccccc12 | binding | competition with immobilised ligand | 1 µM | 100
O=C(NCCCN1CCOCC1)c1ccc(Nc2nccc(-c3cc4ccccc4s3)n2)cc1 | binding | competition with immobilised ligand | 1 µM | 56
CC1=C(C#N)C(c2ccc3c(c2)c(NC(=O)c2ccccc2C)nn3C)C(C#N)=C(C)N1 | cell-free assay | competition with immobilised ligand | 1 µM | 96
CN(C)c1nccc(-c2cnn3ncccc23)n1 | binding |  | 1 µM | 91
O=C(c1ccc(Nc2nccc(-c3cc4ccccc4s3)n2)cc1)N1CCC(N2CCCC2)CC1 | binding | competition with immobilised ligand | 1 µM | 96
Cn1cc(Cl)c2c(Oc3c(F)cc(Nc4cc(Cl)nc(N)n4)cc3F)ccnc21 | cell-free assay | competition with immobilised ligand | 0.1 µM | 84
O=C(Nc1c[nH]nc1C(=O)NC1CCNCC1)c1cc(F)cc(F)c1 | binding | competition with immobilised ligand | 1 µM | 100
CC1CCCN1c1nccc(-c2cnn3ncccc23)n1 (centres unmarked) | binding |  | 1 µM | 100
CCCOc1ccc([C@@H]2[C@@H](C(=O)O)[C@H](c3ccc4c(c3)OCO4)CN2CC(=O)Nc2c(CC)cccc2CC)cc1 | cell-free assay | competition with immobilised ligand | 1 µM | 99
COc1cnc(Nc2cccc(S(N)(=O)=O)c2)nc1N1CCN(c2ccccc2)CC1 | binding | competition with immobilised ligand | 1 µM | 78
CN(CCCC(F)(F)F)c1nccc(-c2cnn3ncccc23)n1 | binding |  | 1 µM | 100
COc1cnc(Nc2cccc(S(N)(=O)=O)c2)nc1N1CCN(c2ccccc2)C(=O)C1 | binding | competition with immobilised ligand | 1 µM | 69
N[C@H]1CCN(c2nccc(-c3cnn4ncccc34)n2)C1 | binding |  | 1 µM | 83
CN(C)C(=O)Cn1cc(-c2nc([C@@](C)(c3ccc(-c4cnc(N)nc4)cc3)C3CC3)no2)cn1 | cell-free assay | competition with immobilised ligand | 1 µM | 99
C[C@@H](c1ccc(-n2cnc3c(N)ncnc32)cc1)N1CCc2nn(C)c(Cc3ccccc3)c2C1=O | binding | competition with immobilised ligand | 0.1 µM | 60
Cc1cnn2ncc(-c3ccnc(N(C)C)n3)c2c1 | binding |  | 1 µM | 100
Cc1nccc(COC(=O)N2C[C@@H]3[C@@H](CNC(=O)c4ccc5[nH]nnc5c4)[C@@H]3C2)n1 | cell-free assay | competition with immobilised ligand | 1 µM | 95
Cc1cnc(Nc2ccc(C(=O)N3CCC(N4CCCC4)CC3)cc2)nc1-c1cc2ccccc2s1 | binding | competition with immobilised ligand | 1 µM | 38
COc1ccnn2ncc(-c3ccnc(N(C)C)n3)c12 | binding |  | 1 µM | 100
COc1ncc2cc3ccccc3nc2c1C#N | cell-free assay | competition with immobilised ligand | 5 µM | 95
